Test results from the array DNA melting data of Ke et al. (doi:10.1101/2024.01.08.574731).

How the values were obtained:
[1] = melting temperature; fluorescence melt of hairpins on a sequencing array, two-state fit, raised by 9.35 °C to match UV melts; details: sodium 0.088 M
Procedure, shortened: (§1)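 Two-state fits, bootstrapped, provided melting temperature and folding enthalpy from Cy3 fluorescence normalised to pre-quench Cy3 and to control constructs. Library hairpins with annealed Cy3 and quencher oligos were imaged on a sequenced MiSeq flow cell in 50 mM Na-HEPES pH 8.0, 25 mM NaCl, at 2.5 °C intervals up to 60 °C. Four replicates were combined with inverse-variance weighting. A 9.35 °C upward shift was applied to fitted temperatures to match UV melts.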

[2] = folding enthalpy; higher = less favourable; fluorescence melt of hairpins on a sequencing array, two-state fit; details: sodium 0.088 M
Procedure, shortened: as §1

Sequence | Tm [1] [°C] | folding enthalpy [2] [kcal/mol]
GATCCACATGTGGATC ((((((....)))))) | 62.1 | -41
GATCCACCCCTGGATC ((((((....)))))) | 49.9 | -37.2
GATCCACCGATGGATC ((((((....)))))) | 49.2 | -36.7
GATCCACCGCTGGATC ((((((....)))))) | 50 | -39.8
GATCCACCTATGGATC ((((((....)))))) | 50.1 | -41.4
GATCCACGACTGGATC ((((((....)))))) | 48.8 | -31.4
GATCCACGAGTGGATC ((((((....)))))) | 62.8 | -39.8
GATCCACGGCTGGATC ((((((....)))))) | 50.5 | -39.1
GATCCACGGGTGGATC ((((((....)))))) | 58.8 | -39.6
GATCCACGTTTGGATC ((((((....)))))) | 50.5 | -34.6
GATCCACTGATGGATC ((((((....)))))) | 50.4 | -38.5
GATCCACTGTGGATC ((((((...)))))) | 51.6 | -39.4
GATCCACTGTTGGATC ((((((....)))))) | 49.9 | -30.4
GATCCAGACCTGGATC ((((((....)))))) | 54.6 | -44.8
GATCCAGAGTTGGATC ((((((....)))))) | 49.2 | -39.8
GATCCAGATCTGGATC ((((((....)))))) | 54.3 | -48
GATCCAGGATGGATC ((((((...)))))) | 57.8 | -40.5
GATCCAGGGATGGATC ((((((....)))))) | 53.3 | -38.9
GATCCAGGGTGGATC ((((((...)))))) | 49.3 | -31.5
GATCCAGTAATGGATC ((((((....)))))) | 58.7 | -34.2
GATCCAGTACTGGATC ((((((....)))))) | 57.1 | -47.2
GATCCAGTCGTGGATC ((((((....)))))) | 52.8 | -35.9
GATCCAGTTATGGATC ((((((....)))))) | 58.4 | -46.4
GATCCAGTTGTGGATC ((((((....)))))) | 50.4 | -38.6

Sequence | Tm [1] [°C] | folding enthalpy [2] [kcal/mol]
GATCCAGTTTGGATC ((((((...)))))) | 52.6 | -32.4
GATCCATAAGTGGATC ((((((....)))))) | 51.9 | -39.2
GATCCATACGTGGATC ((((((....)))))) | 54.5 | -51
GATCCATACTTGGATC ((((((....)))))) | 54.4 | -37.3
GATCCATCATGGATC ((((((...)))))) | 52.5 | -32.5
GATCCATCCCTGGATC ((((((....)))))) | 51 | -35.4
GATCCATGATGGATC ((((((...)))))) | 49.6 | -34.2
GATCCATGCTTGGATC ((((((....)))))) | 55.1 | -43.6
GATCCATGGATGGATC ((((((....)))))) | 53 | -39.1
GATCCATGTTGGATC ((((((...)))))) | 52 | -36.8
GATCCATGTTTGGATC ((((((....)))))) | 53.8 | -42.8
GATCCATTGGTGGATC ((((((....)))))) | 53 | -44.4
GATCCCACCCGGGATC ((((((....)))))) | 60 | -41.1
GATCCCACCGGGGATC ((((((....)))))) | 63.7 | -32.3
GATCCCACCTGGGATC ((((((....)))))) | 60.1 | -35.6
GATCCCACTAGGGATC ((((((....)))))) | 65.9 | -33.1
GATCCCACTGGGATC ((((((...)))))) | 60.9 | -34.8
GATCCCAGAGGGATC ((((((...)))))) | 68.5 | -34.2
GATCCCAGCCGGGATC ((((((....)))))) | 64.2 | -32.8
GATCCCAGGGGGGATC ((((((....)))))) | 59.2 | -32.3
GATCCCAGTAGGGATC ((((((....)))))) | 66 | -35
GATCCCAGTCGGGATC ((((((....)))))) | 61.3 | -33.4
GATCCCAGTTGGGATC ((((((....)))))) | 61.2 | -42
GATCCCATACGGGATC ((((((....)))))) | 64.6 | -38.5

Sequence | Tm [1] [°C] | folding enthalpy [2] [kcal/mol]
GATCCCATTGGGATC ((((((...)))))) | 65.5 | -31.9
GATCCCATTGGGGATC ((((((....)))))) | 62.1 | -38.2
GATCCCCACGGGATC ((((((...)))))) | 63.4 | -34.9
GATCCCCATCGGGATC ((((((....)))))) | 58.2 | -35.4
GATCCCCCAGGGATC ((((((...)))))) | 63.8 | -33.9
GATCCCCCAGGGGATC ((((((....)))))) | 65.2 | -36.4
GATCCCCCCGGGGATC ((((((....)))))) | 65.9 | -39.7
GATCCCCCGGGGGATC ((((((....)))))) | 66 | -41.4
GATCCCCGAGGGGATC ((((((....)))))) | 68.5 | -37.2
GATCCCCGCGGGGATC ((((((....)))))) | 67.4 | -38.8
GATCCCCGGGGGGATC ((((((....)))))) | 66.6 | -29.9
GATCCCCGTGGGATC ((((((...)))))) | 65.2 | -27.8
GATCCCCTAGGGATC ((((((...)))))) | 64.4 | -38.4
GATCCCCTGAGGGATC ((((((....)))))) | 61.9 | -31.8
GATCCCCTTAGGGATC ((((((....)))))) | 63.2 | -45
GATCCCCTTCGGGATC ((((((....)))))) | 58.7 | -39.9
GATCCCCTTTGGGATC ((((((....)))))) | 61 | -33.9
GATCCCGAAAGGGGATC ((((((....))).))) | 57.8 | -31.4
GATCCCGAAAGGGTCATC ((((((....)))..))) | 42.8 | -12.1
GATCCCGAAAGGGTGATC ((((((....)))..))) | 39.8 | -16.1
GATCCCGAAGGGGATC ((((((....)))))) | 65.5 | -19.7
GATCCCGAGCGGGATC ((((((....)))))) | 61.6 | -40.5
GATCCCGAGTGGGATC ((((((....)))))) | 61.1 | -33.7
GATCCCGATCGGGATC ((((((....)))))) | 62.3 | -50.5

Sequence | Tm [1] [°C] | folding enthalpy [2] [kcal/mol]
GATCCCGATGGGATC ((((((...)))))) | 61.3 | -36.5
GATCCCGCCGGGGATC ((((((....)))))) | 63.1 | -37.7
GATCCCGGAAACGGGACC (.(((((....))))).) | 46.7 | -11
GATCCCGGTGGGGATC ((((((....)))))) | 59.3 | -40.2
GATCCCGTAGGGGATC ((((((....)))))) | 62.9 | -23.4
GATCCCGTGTGGGATC ((((((....)))))) | 63.9 | -33.9
GATCCCGTTGGGGATC ((((((....)))))) | 64.7 | -42.4
GATCCCTAAGGGATC ((((((...)))))) | 60.2 | -38.4
GATCCCTACGGGGATC ((((((....)))))) | 62.1 | -39.4
GATCCCTATCGGGATC ((((((....)))))) | 60.2 | -38
GATCCCTATGGGATC ((((((...)))))) | 64.8 | -36.1
GATCCCTCAGGGGATC ((((((....)))))) | 60.6 | -34.6
GATCCCTCATGGGATC ((((((....)))))) | 62.6 | -37
GATCCCTCCAGGGATC ((((((....)))))) | 63.9 | -39.1
GATCCCTCCGGGGATC ((((((....)))))) | 65.3 | -31.3
GATCCCTCCTGGGATC ((((((....)))))) | 61 | -37
GATCCCTCGAGGGATC ((((((....)))))) | 62 | -41.7
GATCCCTCGGGGATC ((((((...)))))) | 62.9 | -34.5
GATCCCTGAGGGGATC ((((((....)))))) | 63 | -39.4
GATCCCTGATGGGATC ((((((....)))))) | 59.8 | -41.1
GATCCCTGCAGGGATC ((((((....)))))) | 66 | -37.8
GATCCCTGTAGGGATC ((((((....)))))) | 65.8 | -41.1
GATCCCTTGCGGGATC ((((((....)))))) | 60.7 | -39.6
GATCCCTTTCGGGATC ((((((....)))))) | 60.1 | -48.2
